{"source": "paper PMC10160980", "about": "(Proceedings of the National Academy of Sciences of the …, 2023)", "key": {"MDA-MB-231 cells [1]": {"tested_on": "MDA-MB-231 cells", "format": "cell-based, human"}, "GIV binding to Gαi3": {"molecular_target": "GIV binding to Gαi3 (Rattus norvegicus, UniProt P08753)", "sequence (P08753 whole entry)": "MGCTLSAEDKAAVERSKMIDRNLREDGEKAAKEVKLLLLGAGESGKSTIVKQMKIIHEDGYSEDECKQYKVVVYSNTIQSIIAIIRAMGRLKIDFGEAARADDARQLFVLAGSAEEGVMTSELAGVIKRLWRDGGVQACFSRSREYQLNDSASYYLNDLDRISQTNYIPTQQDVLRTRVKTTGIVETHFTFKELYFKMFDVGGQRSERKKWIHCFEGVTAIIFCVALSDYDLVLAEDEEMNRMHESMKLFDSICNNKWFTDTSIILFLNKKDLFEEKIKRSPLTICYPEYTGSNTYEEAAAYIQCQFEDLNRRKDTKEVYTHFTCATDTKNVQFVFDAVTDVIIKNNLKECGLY", "assay": "Fluorescence polarization"}, "[2]": {"tested_on": "Akt phosphorylation at S473 in HeLa cells", "assay": "EGF-stimulated Akt activation", "format": "cell-based, human", "conditions": "EGF 50 nM, 5 min", "procedure,_shortened": "(§1)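 Cells were preincubated with a range of test compound concentrations, then stimulated with EGF for 5 min (1.6 nM for MDA-MB-231, 50 nM for HeLa). Cells were then lysed and Akt activation was read by immunoblotting.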"}, "[3]": {"tested_on": "endogenous β-adrenergic receptors (cAMP via Gαs)", "assay": "Luminescence-based cAMP", "format": "cell-based, human", "conditions": "100 μM; isoproterenol 100 nM; HEK293T", "procedure,_shortened": "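HEK293T cells expressing the Glosensor luminescent cAMP sensor plus α2A-AR or GABA_BR were pretreated with test compound (100 μM) or DMSO. They were then stimulated with isoproterenol (100 nM), with or without prestimulation by brimonidine (1 μM) or GABA (100 μM). Luminescence was recorded. Mean ± SEM, N ≥ 3; ANOVA.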"}, "MDA-MB-231 cells (CXCR4)": {"tested_on": "MDA-MB-231 cells (CXCR4)", "assay": "SDF-1α mediated cell migration, MDA-MB-231", "format": "cell-based, human", "conditions": "SDF-1α as chemoattractant; up to 100 μM"}, "MCF-10A cells [4]": {"tested_on": "MCF-10A cells", "assay": "Cell viability assay, MCF-10A", "format": "cell-based, human", "conditions": "100 μM, 24 h", "procedure,_shortened": "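Single-concentration viability screen at 100 μM in MCF-10A cells, run alongside MDA-MB-231 and MCF-7. Values are the mean of N = 3.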"}, "[5]": {"tested_on": "GIV-depleted (shGIV) MDA-MB-231 cells", "assay": "Tumor cell migration, GIV-depleted MDA-MB-231", "format": "cell-based, human", "conditions": "100 μM", "procedure,_shortened": "(§2)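 GIV-depleted (shGIV) and matched control (shControl) cells were run side by side in a modified Boyden-chamber assay of chemotactic migration toward FBS with test compound. Results are mean ± SEM (N ≥ 3).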"}, "Stability in plasma": {"assay": "Stability in plasma", "format": "in vitro ADME", "conditions": "preliminary results"}, "[6]": {"tested_on": "Akt activation in GIV-depleted cells (shGIV)", "assay": "EGF-stimulated Akt activation in GIV-depleted cells", "format": "cell-based, human", "conditions": "100 μM", "procedure,_shortened": "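GIV-depleted (shGIV) and control (shControl) cells were handled the same way: preincubation with test compound, EGF stimulation for 5 min, lysis, then immunoblotting for Akt activation.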"}, "MDA-MB-231 cells [7]": {"tested_on": "MDA-MB-231 cells", "assay": "Matrigel cultures, MDA-MB-231", "format": "cell-based, human", "conditions": "100 μM for 2 days, culture 7 days"}, "MDA-MB-231 cells [8]": {"tested_on": "MDA-MB-231 cells", "assay": "Cell viability assay", "format": "cell-based, human", "conditions": "up to 100 μM, 24 h", "procedure,_shortened": "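Cell viability was measured after 24 h incubation with test compound at indicated concentrations. IC50 was derived from the concentration-response data. Mean ± SEM, N ≥ 3.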"}, "[9]": {"tested_on": "Akt activation upon stimulation of the GPCR CXCR4 in MDA-MB-231 cells", "assay": "SDF-1α-stimulated Akt activation", "format": "cell-based, human", "conditions": "SDF-1α 100 ng/mL, 10 min; IGGi-11me 100 μM; PTX 100 ng/mL"}, "[10]": {"tested_on": "Akt phosphorylation at S473 in MDA-MB-231 cells", "assay": "EGF-stimulated Akt activation", "format": "cell-based, human", "procedure,_shortened": "as §1"}, "[11]": {"tested_on": "GIV-depleted (shGIV) HeLa cells", "assay": "Tumor cell migration, GIV-depleted HeLa", "format": "cell-based, human", "procedure,_shortened": "as §2"}, "MCF-10A cells [12]": {"tested_on": "MCF-10A cells", "assay": "Matrigel cultures, MCF-10A", "format": "cell-based, human", "conditions": "100 μM"}, "BT-549 cells": {"tested_on": "BT-549 cells", "assay": "Tumor cell migration, BT-549", "format": "cell-based, human", "conditions": "1-100 μM", "procedure,_shortened": "(§3)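 Chemotactic migration toward FBS was measured in a modified Boyden chamber across a range of test compound concentrations. IC50 was derived from the concentration–response data. Results are mean ± SEM (N ≥ 3).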"}, "MDA-MB-231 cells [13]": {"tested_on": "MDA-MB-231 cells", "assay": "Growth of pretreated MDA-MB-231 cells on plastic dishes", "format": "cell-based, human", "conditions": "cells treated overnight with 100 μM"}, "Hs578T cells": {"tested_on": "Hs578T cells", "assay": "Tumor cell migration, Hs578T", "format": "cell-based, human", "conditions": "1-100 μM", "procedure,_shortened": "as §3"}, "[14]": {"assay": "Hydrolytic processing of IGGi-11me by cytosolic fraction of MDA-MB-231 cells", "format": "in vitro ADME, human", "conditions": "2 hours, 37 °C"}, "GIV–Gαi3 binding": {"molecular_target": "GIV–Gαi3 binding (Rattus norvegicus, UniProt P08753)", "sequence (P08753 whole entry)": "as above", "conditions": "cell-free systems; cited from earlier work"}}}
{"smiles": "COC(=O)CCCN(C)S(=O)(=O)c1ccc2c(c1)Cc1cc(S(=O)(=O)N(C)CCCC(=O)OC)ccc1-2", "note": "[IGGi-11me]", "values": [{"measurement": "inhibition of MDA-MB-231 cell migration, dose dependence", "setting": "MDA-MB-231 cells [1]; FBS as chemoattractant, 1-100 μM, preincubation", "value": "efficiently reduced their ability to migrate"}, {"measurement": "potency on migration of MDA-MB-231 relative to MCF-7", "setting": "MDA-MB-231 cells [1]; GIV^High vs GIV^Low", "value": "approximately four times more potent"}, {"measurement": "potency as inhibitor of GIV–Gαi3 binding relative to IGGi-11, FP", "setting": "GIV binding to Gαi3", "value": "lower potency compared to IGGi-11"}, {"measurement": "EGF-stimulated phosphorylation of Akt at S473, HeLa", "setting": "[2]", "value": "reduced, in a dose-dependent manner, the phosphorylation of Akt at S473"}, {"measurement": "cAMP response to isoproterenol in the absence of Gi-mediated regulation", "setting": "[3]", "value": "had no effect"}, {"measurement": "MDA-MB-231 cell migration toward SDF-1α", "setting": "MDA-MB-231 cells (CXCR4)", "value": "did not affect MDA-MB-231 cell migration"}, {"measurement": "viability of MCF-10A cells", "setting": "MCF-10A cells [4]", "value": "did not affect the viability"}, {"measurement": "cell migration of GIV-depleted MDA-MB-231 cells", "setting": "[5]", "value": "had no effect on MDA-MB-231 cell migration upon GIV depletion"}, {"measurement": "stability in plasma", "setting": "Stability in plasma", "value": "rapidly degraded in plasma"}, {"measurement": "EGF-stimulated Akt activation in GIV-depleted cells", "setting": "[6]", "value": "failed to further reduce Akt activation in GIV-depleted cells"}, {"measurement": "growth of MDA-MB-231 cells in Matrigel cultures", "setting": "MDA-MB-231 cells [7]", "value": "overall reduction of cell growth"}, {"measurement": "viability of MDA-MB-231 cells", "setting": "MDA-MB-231 cells [8]", "value": "did not affect the viability"}, {"measurement": "SDF-1α-stimulated Akt activation, MDA-MB-231", "setting": "[9]", "value": "does not block Akt activation"}, {"measurement": "EGF-stimulated phosphorylation of Akt at S473, MDA-MB-231", "setting": "[10]; EGF 1.6 nM, 5 min, PTX 100 ng/mL", "value": "reduced, in a dose-dependent manner, the phosphorylation of Akt at S473"}, {"measurement": "total amount of GIV or Gαi", "setting": "[10]; immunoblot", "value": "did not change the total amount of GIV or Gαi"}, {"measurement": "cell migration of GIV-depleted HeLa cells", "setting": "[11]", "value": "inhibition of tumor cell migration is lost upon depletion of GIV"}, {"measurement": "growth of MCF-10A cells in Matrigel cultures", "setting": "MCF-10A cells [12]", "value": "did not affect the growth of nontransformed MCF-10A breast cells in Matrigel cultures"}, {"measurement": "inhibition of BT-549 cell migration", "setting": "BT-549 cells", "value": "potency similar to that seen for MDA-MB-231 cells"}, {"measurement": "growth of pretreated MDA-MB-231 cells on plastic dishes", "setting": "MDA-MB-231 cells [13]", "value": "had no effect"}, {"measurement": "inhibition of Hs578T cell migration", "setting": "Hs578T cells", "value": "potency similar to that seen for MDA-MB-231 cells"}, {"measurement": "conversion to IGGi-11 by cellular esterases", "setting": "[14]", "value": "converted to IGGi-11 by esterases present in the cytosol of MDA-MB-231 cells"}]}
{"smiles": "O=C(Nc1cccc(C(=O)Nc2ccc(S(=O)(=O)O)c3cc(S(=O)(=O)O)cc(S(=O)(=O)O)c23)c1)Nc1cccc(C(=O)Nc2ccc(S(=O)(=O)O)c3cc(S(=O)(=O)O)cc(S(=O)(=O)O)c23)c1", "note": "[NF023]", "values": [{"measurement": "disruption of the GIV–Gαi interaction", "setting": "GIV–Gαi3 binding", "value": "disrupts the GIV–Gαi interaction"}]}
